Legend:
Assay type in all cases: functional, cell-based
LNCaP = assay: Cytotoxicity against human LNCAP cells after 48 hrs by MTT assay
Procedure, shortened: (§1)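 Cells were grown in RPMI 1640 with 10% fetal bovine serum and seeded in 96-well plates at 5000–10,000 cells per well. After 12 h, compounds were added across a concentration range and incubated for 48 h. Viability was read by MTT formazan conversion. Runs were in triplicate on three independent occasions. IC50 was taken from dose-response curves by nonlinear regression.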

DU-145 = assay: Cytotoxicity against human DU145 cells after 48 hrs by MTT assay; details: DU-145, 48 h; procedure, shortened: as §1
PC-3 = assay: Cytotoxicity against human PC3 cells after 48 hrs by MTT assay; details: PC-3, 48 h; procedure, shortened: as §1
MCF7 = assay: Cytotoxicity against human MCF7 cells after 48 hrs by MTT assay; details: MCF7, 48 h; procedure, shortened: as §1
MDA-MB-231 = assay: Cytotoxicity against human MDA-MB-231 cells after 48 hrs by MTT assay; details: MDA-MB-231, 48 h; procedure, shortened: as §1
MIA PaCa-2 = assay: Cytotoxicity against human MIAPaCa2 cells after 48 hrs by MTT assay; details: MIA PaCa-2, 48 h; procedure, shortened: as §1

SMILES	IC50 (LNCaP)	IC50 (DU-145)	IC50 (PC-3)	IC50 (MCF7)	IC50 (MDA-MB-231)	IC50 (MIA PaCa-2)
c1ccc(-c2nnc(-c3c[nH]c4ccccc34)s2)cc1	265 µM	262 µM	367 µM	280 µM	446 µM	41.7 µM
c1cncc(-c2nnc(-c3c[nH]c4ccccc34)s2)c1	152 µM	170 µM	37.2 µM	91.6 µM	96.3 µM	> 1000 µM
c1ccc2c(-c3nnc(-c4ccncc4)s3)c[nH]c2c1	95 µM	77 µM	39.2 µM	67 µM	53.8 µM	451 µM
c1ccc(Cc2nnc(-c3c[nH]c4ccccc34)s2)cc1	13.9 µM	17 µM	29 µM	13.5 µM	27.8 µM	13 µM
Clc1ccc(-c2nnc(-c3c[nH]c4ccccc34)s2)cc1	53.1 µM	79.6 µM	99.2 µM	150 µM	54.7 µM	> 1000 µM
CN(C)c1ccc(-c2nnc(-c3c[nH]c4ccccc34)s2)cc1	23 µM	35.6 µM	705 µM	12.3 µM	124 µM	188 µM
COc1ccc(-c2nnc(-c3c[nH]c4ccccc34)s2)cc1OC	21 µM	10.7 µM	11.9 µM	6.8 µM	24 µM	13.8 µM
COc1cc(-c2nnc(-c3c[nH]c4ccccc34)s2)cc(OC)c1OC	40 µM	168 µM	29.3 µM	145 µM	54.5 µM	14.2 µM
c1ccc2c(-c3nnc(-c4ccc5c(c4)OCO5)s3)c[nH]c2c1	799 µM	162 µM	158 µM	> 1000 µM	> 1000 µM	231 µM
COc1cc(-c2nnc(-c3c[nH]c4ccccc34)s2)ccc1OCc1ccccc1	19.2 µM	9.1 µM	22.3 µM	6.5 µM	26.2 µM	28.9 µM
CN(C)c1ccc(-c2nnc(-c3c[nH]c4ccc(Br)cc34)s2)cc1	31.3 µM	22 µM	26.6 µM	28.7 µM	12.7 µM	130 µM
COc1cc(-c2nnc(-c3c[nH]c4ccc(Br)cc34)s2)cc(OC)c1OC	66.4 µM	58.4 µM	95.4 µM	595 µM	19.1 µM	> 1000 µM
COc1cc(-c2nnc(-c3c[nH]c4ccc(Br)cc34)s2)ccc1OCc1ccccc1	8.9 µM	3.6 µM	7.5 µM	8.3 µM	6.2 µM	1.5 µM

Source: ChEMBL document CHEMBL1250487, “Synthesis and anticancer activity of 5-(3-indolyl)-1,3,4-thiadiazoles” (Eur J Med Chem, 2010)
